Reference: publication PMC11022046 (iScience, 2024)
pIC50: −log10 of the molar value. Counter-ions that a name gives are not always drawn.

Columns and labels:
[1] = In vivo pharmacokinetics, single IP dose; parameters: species or system BALB/c mice
Method in brief: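 Female BALB/c mice (8–14 weeks) given 5 mg/kg by single IP injection in 1% DMSO/99% water. Plasma sampled at 0.25, 0.5, 1, 2, 4, 6, 8 and 24 h. Compound quantified by LC-MS/MS with calibration standards and QC samples. Terminal elimination half-life and maximum concentration derived; n = 3 mice per treatment.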

H1299 cells [2] = assay: Extracellular lactate assay; assay type: cell-based, human; details: H1299, 1 and 2 μM, 48 h
Method in brief: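 H1299 seeded at 3.75 × 10⁴ or 7.5 × 10⁴ cells/well, then treated 48 h with 1 or 2 μM or with DMSO. Medium passed through a 3K cutoff filter at 14,000 × g, 15 min, 4°C. Lactate measured with a WST-based kit on medium diluted 1:20, in triplicate, against a standard curve. Values normalized to cell count and DMSO; three biological replicates.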

H1299 cells [3] = assay: Mitochondrial structure by electron microscopy; assay type: cell-based, human; details: H1299, 48 h, 1 or 2 μM
Method in brief: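 H1299 cells (1.75 × 10⁵ per 10 cm plate) exposed 48 h to 1 or 2 μM or to DMSO, then scraped and pelleted. Pellets fixed 4 h at room temperature in 2.0% paraformaldehyde/2.5% glutaraldehyde in 0.1 M cacodylate, pH 7.2. Post-fixed in 1.0% osmium tetroxide for 1 h; en bloc 2% aqueous uranyl acetate, 20 min, 60°C. Three biological replicates.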

H1299 lung cancer cells [4] = assay: SRB proliferation assay; assay type: cell-based; details: Homo sapiens, NCI-H1299, 72 h, read-out: SRB IC50
Method in brief: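 H1299 cells (RPMI/10% FBS) seeded the day before, then given serial half dilutions from 20 μM down to 0.078 μM for 72 h. Fixed in cold 10% TCA for 1 h and stained 15 min with 0.4% SRB. Washed with water and 1% acetic acid, dye dissolved in 10 mM Tris pH 10.5, OD read at 560 nm. Normalized to DMSO; IC₅₀ with 95% CI by nonlinear regression. Three biological × three technical replicates.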

H1299 cells [5] = assay: 3D spheroid invasion assay; assay type: cell-based, human; details: H1299 spheroids in basement membrane matrix, 2 μM, 48 h
Method in brief: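 H1299 spheroids formed over 3 days from 3 × 10³ cells/well in low-attachment wells. Embedded in Matrigel containing 0.5, 1 or 2 μM compound, with compound also in the medium, and incubated 48 h. Imaged at Day 0 and Day 2 with a 4× objective; perimeter outlined. Invasion area = Day 2 area minus Day 0 area. At least four spheroids per treatment in each of three biological replicates.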

H1299 cells [6] = assay: TMRM flow cytometry with oligomycin; assay type: cell-based, human; details: H1299, 1 μM, 48 h, + 1 μM oligomycin, mean of three replicates
Method in brief: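 H1299 cells (1.75 × 10⁵ per 10 cm plate) exposed 48 h to 1 μM or to DMSO. Attached and floating cells pooled and stained with 2 nM TMRM in phenol-red-free RPMI with 2% dialyzed FBS for 30 min at 37°C. Oligomycin (1 μM) added during the TMRM incubation, then flow cytometry. Three biological replicates.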

H1299 lung cancer cells [7] = assay: WST-8 proliferation assay; assay type: cell-based; details: Homo sapiens, NCI-H1299, 72 h, read-out: WST IC50
Method in brief: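 H1299 cells (RPMI/10% FBS) seeded the day before, then given serial half dilutions from 20 μM down to 0.078 μM for 72 h. WST-8 reagent added to the medium at 1:10, 2 h at 37°C, OD read at 450 nm; both adherent and non-adherent cells counted. Normalized to DMSO; IC₅₀ with 95% CI by nonlinear regression. Three biological × three technical replicates.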

[8] = Caco-2 permeability assay; assay type: in vitro ADME; details: human
Method in brief: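 Caco-2 monolayers grown to confluence on transwells, with integrity checked by TEER. Test compound (5 μM) added to the apical or the basolateral side to give transport direction. After 2 h, donor and receiver samples quantified by LC-MS/MS. Lucifer Yellow used to check leakage. Propranolol (high absorption) and digoxin (high efflux) served as controls.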

[9] = female, BALB/c, mouse, plasma, ip, 5 mg/kg

## CCCCC(CC)CNC(=N)NC(=N)NCCCCCCNC(=N)NC(=N)NCC(CC)CCCC (stereo not shown) [Alexidine, Alexidine dihydrochloride]
[1]; [9]
  Cmax: 268 ng/mL
  half-life: 9.5 h
[1]; mice, IP
  tolerability in mice: tolerated in mice
H1299 cells [2]
  effect on extracellular lactate: increased lactate concentration
H1299 cells [3]
  effect on mitochondrial structure: disrupted mitochondrial structure
H1299 lung cancer cells [4]
  pIC50: 6.00
H1299 cells [5]
  invasive area, % of the control: 36.8%
H1299 cells [6]
  percentage of cells unable to hyperpolarize with oligomycin (TMRM-low population): 18.1%
H1299 lung cancer cells [7]
  pIC50: 5.60
[8]
  efflux ratio at 2 h, 5 μM: > 5.37
